Experimental findings from ChEMBL document CHEMBL2062492 (ACS Med Chem Lett, 2012) are described below.

Data set [1] has as its system T47D. The data set can be described thus: Growth inhibition of human T47D cells at 10^-6 M after 5 days relative to control. Type of data set: functional. The following applies: 120 h, read-out: GI. A digest of the protocol:
(§1)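 Cell survival assay on ER+ MCF-7 or T47D cells treated at fixed concentrations of 10–7 M and 10–6 M. 4-OHT-treated cells served as positive control. Growth inhibition is expressed as percent relative to survival.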

The nature of data set [2]: Half life of the compound in human MCF7 cells at 10^-6 M by HPLC-MS/MS analysis. Type of data set: ADME, cell-based.
In data set [3] the test system is MCF7. Description: Cytotoxicity against human MCF7 cells after 5 days. The following applies: MCF7, 120 h. Type of data set: functional, cell-based.
For data set [4], the system named is T47D. The data set can be described thus: Cytotoxicity against human T47D cells after 5 days. Type of data set: functional, cell-based. The settings on record: 120 h.
Another data set has as its system MDA-MB-231. The data set can be described thus: Cytotoxicity against human MDA-MB-231 cells assessed as cell survival at 10^-7 M relative to vehicle-treated control. It is filed as functional. The following applies: for viability at 0.1 µM: read-out: Survival. The gist of the method:
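MDA-MB-231 used as the ER-negative breast cancer line, tested at 10–7 M alongside MCF-7 cells. Read-out is survival ratio versus control.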

For data set [5], the system named is MCF7. The data set can be described thus: Growth inhibition of human MCF7 cells at 10^-7 M after 5 days relative to control. The following applies: MCF7, 120 h, read-out: GI. It is filed as functional. A digest of the protocol: as §1
Data set [6] has as its system MCF7. The data set can be described thus: Drug uptake in human MCF7 cells at 10^-6 M after 6 days by HPLC-MS/MS analysis. It is filed as ADME, cell-based. The following applies: mcf7, 144 h, 1 µM. The gist of the method:
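Uptake is estimated indirectly. Drug remaining in the culture medium was measured after 6 days of incubation with MCF-7 cells.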

Data set [7] has as its system MCF7. Description: Growth inhibition of human MCF7 cells at 10^-6 M after 5 days relative to control. Type of data set: functional. The settings on record: MCF7, 120 h, read-out: GI. The gist of the method:
as §1

Data set [8] has as its system MCF7. The data set can be described thus: Metabolic stability in human MCF7 cells assessed as compound remaining by LC-MS/MS analysis. Type of data set: ADME, cell-based.
The subject of data set [9] is T47D. Description: Metabolic stability in human T47D cells assessed as compound remaining by LC-MS/MS analysis. It is filed as ADME, cell-based. A digest of the protocol:
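Culture medium from MCF-7 or T47D cells incubated with prodrug was analysed for both intact prodrug and released 4-OHT. Results are reported as relative chromatographic peak areas (% of total for prodrug versus 4-OHT).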

Data set [10] concerns T47D. The data set can be described thus: Growth inhibition of human T47D cells at 10^-7 M after 5 days relative to control. Type of data set: functional. The following applies: 120 h, read-out: GI. The gist of the method: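 Cell survival assay in ER+ T47D breast cancer cells dependent on estrogen for growth. Compounds tested at 10–7 and 10–6 M, with 4-OHT as positive control. Read-out is % growth inhibition from survival relative to control.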

Data set [11] relates to MCF7. The data set can be described thus: Ratio of tamoxifen IC50 to compound IC50 for human MCF7 cells. Type of data set: functional.
Data set [12] concerns MCF7. The data set can be described thus: Ratio of 4-hydroxytamoxifen IC50 to compound IC50 for human MCF7 cells. Type of data set: functional.

Active and inactive are the calls of the source.

The half-life is the time needed for the level to fall by half in the phase considered. A high value points to slow decline. By IC50 is commonly meant the concentration at which inhibition is half-maximal. Read a low IC50 as inhibition by little substance.

On to `CC/C(=C(/c1ccc(OCCN(C)C)cc1)c1ccc([B-](F)(F)F)cc1)c1ccccc1.[K+]`, for which the inhibition of growth at 1 µM in the data set on T47D [1] is 50%; in the data set on MCF7 [7], 76%. Besides, in data set [2], the half-life at 1 µM was 84 h. Further, the 50% inhibitory concentration (IC50) in the data set with MCF7 [3] stood at 6.26 nM; in the data set with T47D [4], 260 nM. The result with MDA-MB-231 was inactive. Also, in the data set on MCF7 [5], the inhibition of growth at 0.1 µM was found to be 59%. Moreover, the Drug uptake entry with MCF7 [6] is on record as “Active”.
`CC/C(=C(/c1ccc(OCCN(C)C)cc1)c1ccc(B(O)O)cc1)c1ccccc1`: the inhibition of growth at 1 µM in the data set on T47D [1] is 54%; in the data set on MCF7 [7], 75%. The half-life at 1 µM in data set [2] was 96 h. The results for the IC50 in the data set with MCF7 [3] and with T47D [4] were 42 nM and 228 nM, respectively. Also, the Stability stood at 30.4% with MCF7 [8] and 20.9% with T47D [9]. Further, the result in the data set on MDA-MB-231 was inactive. In addition, in the data set with MCF7 [5], the inhibition of growth at 0.1 µM is 51%. Moreover, the Drug uptake result with MCF7 [6] is “Active”.
In the case of `CCC(=C(c1ccc(O)cc1)c1ccc(OCCN(C)C)cc1)c1ccccc1`, the IC50 in the data set with MCF7 [3] is 29.1 nM; with T47D [4] it was 210 nM. Also, in the data set with MDA-MB-231, the viability at 0.1 µM was greater than 95%. Further, the inhibition of growth at 0.1 µM in the data set on T47D [10] turned out to be 51%; in the data set on MCF7 [5] it was 56%. Further, in the data set with MCF7 [11], the “Ratio IC50” value is given as 30. Moreover, the Drug uptake result with MCF7 [6] is on record as “Active”. In addition, in the data set on MCF7 [7], the inhibition of growth at 1 µM worked out at 63%.
With `CC/C(=C(\c1ccccc1)c1ccc(OCCN(C)C)cc1)c1ccccc1` [TAMOXIFEN], the viability at 0.1 µM in the data set on MDA-MB-231 was greater than 95%. The inhibition of growth at 0.1 µM in the data set with MCF7 [5] came out at 18%. The inhibition of growth at 1 µM with MCF7 [7] was 52%.
On to `CC/C(=C(/c1ccc(OCCN(C)C)cc1)c1ccc(B2OC(C)(C)C(C)(C)O2)cc1)c1ccccc1`, for which the inhibition of growth at 1 µM in the data set with T47D [1] was determined as 60%; in the data set with MCF7 [7] it was 63%. In addition, the half-life at 1 µM in data set [2] was 89 h. For the same compound, the IC50 is 148 nM with MCF7 [3] and 144 nM in the data set on T47D [4]. Besides, the result in the data set on MDA-MB-231 was inactive. For the same compound, the Ratio IC50 in the data set on MCF7 [12] was 0.2. Besides, in the data set with MCF7 [5], the inhibition of growth at 0.1 µM came to 52%. In the data set with MCF7 [6], the Drug uptake entry is listed as “Active”.
